{"source": "ChEMBL document CHEMBL5356968", "about": "“Miconazole-like Scaffold is a Promising Lead for Naegleria fowleri-Specific CYP51 Inhibitors” (J Med Chem, 2023)", "data": [{"test_system": "Naegleria fowleri", "assay": "Antiprotozoal activity against Naegleria fowleri European KUL assessed as inhibition of parasite growth at 10 uM incubated for 48 hrs by CellTiter-Glo luminescent cell viability assay relative to control", "type": "functional", "conditions": "not given", "in_short": "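Axenic N. fowleri KUL trophozoites from log-phase culture in Nelson's medium with 10% FBS at 37 °C. Primary screen run in duplicate at 10 μM, 2,500 amoebae/well in 384-well format. Plates incubated 48 h at 37 °C, then viability read by CellTiter-Glo luminescence. BSL-2 handling.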", "units": {"inhibition at 10 µM": "%"}, "values": [{"compound": "CC(C)c1cccc(NC(=O)OC(Cn2ccnc2)c2ccccc2)c1", "note": "(stereo not given)", "inhibition at 10 µM": "≥ 50"}, {"compound": "COc1ccc(C(Cc2ccc(Cl)cc2)n2ccnc2)cc1", "note": "(stereo not given)", "inhibition at 10 µM": "≥ 50"}, {"compound": "O=C(OC(Cn1ccnc1)c1ccc(F)cc1)c1cccc(C(F)(F)F)c1", "note": "(racemic)", "inhibition at 10 µM": "≥ 50"}, {"compound": "O=C(OC(Cn1ccnc1)c1ccccc1)c1cccc(C(F)(F)F)c1", "note": "(stereo not given)", "inhibition at 10 µM": "≥ 50"}, {"compound": "Clc1ccc(C(c2ccn(-c3ccc(Cl)cc3)c2)n2ccnc2)cc1", "note": "(stereo not given)", "inhibition at 10 µM": "≥ 50"}, {"compound": "Clc1ccc(-n2ccc(C(c3ccccc3)n3ccnc3)c2)cc1", "note": "(stereo not given)", "inhibition at 10 µM": "≥ 50"}, {"compound": "COc1ccc(C(Cc2ccc(-n3cccc3)cc2)n2ccnc2)cc1", "note": "(stereo not given)", "inhibition at 10 µM": "≥ 50"}, {"compound": "O=C(Nc1ccc(N2CCN(c3ccc(Cl)cc3)CC2)cc1)OC(Cn1ccnc1)c1ccc(F)cc1", "note": "(stereo not given)", "inhibition at 10 µM": "≥ 50"}, {"compound": "COc1ccc(CC(c2ccc(OC)cc2)n2ccnc2)cc1", "note": "(stereo not given)", "inhibition at 10 µM": "≥ 50"}]}, {"test_system": "Naegleria fowleri", "assay": "Antiprotozoal activity against Naegleria fowleri European KUL assessed as inhibition of parasite growth incubated for 48 hrs by CellTiter-Glo luminescent cell viability assay", "type": "functional, organism-based", "conditions": "not given", "units": {"EC50": "µM"}, "values": [{"compound": "OC(Cn1cncn1)(Cn1cncn1)c1ccc(F)cc1F", "note": "[FLUCONAZOLE]", "EC50": 13.9}]}, {"test_system": "not listed separately", "assay": "Drug concentration in C57BL/6 mouse plasma at 40 mg/kg, ip measured after 1 hrs by HPLC-ESI-MS/MS analysis", "type": "ADME, organism-based", "conditions": "not given", "units": {"concentration at 1 h": "ng/mL"}, "values": [{"compound": "FC(F)(F)c1cccc(CO[C@H](Cn2ccnc2)c2ccc(Cl)cc2Cl)c1", "concentration at 1 h": 37}, {"compound": "Fc1ccc([C@@H](Cn2ccnc2)OCc2cc(Cl)cc(Cl)c2)cc1", "concentration at 1 h": 656}]}, {"test_system": "Naegleria fowleri", "assay": "Antiprotozoal activity against Naegleria fowleri", "type": "functional, organism-based", "conditions": "not given", "in_short": "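N. fowleri European KUL trophozoites, axenic in Nelson's medium + 10% FBS at 37 °C, harvested in log phase. Single-point screen at 10 μM in duplicate (2,500 amoebae/well). Dose–response in triplicate, serial dilution 50 to 0.39 μM (10,000 amoebae/well). 48 h at 37 °C; viability by CellTiter-Glo luminescence.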", "units": {"EC50": "µM"}, "values": [{"compound": "CCC(C)n1ncn(-c2ccc(N3CCN(c4ccc(OCC5COC(Cn6cncn6)(c6ccc(Cl)cc6Cl)O5)cc4)CC3)cc2)c1=O", "note": "(stereo not given) [ITRACONAZOLE]", "EC50": "≤ 10"}, {"compound": "CC[C@@H]([C@H](C)O)n1ncn(-c2ccc(N3CCN(c4ccc(OC[C@@H]5CO[C@@](Cn6cncn6)(c6ccc(F)cc6F)C5)cc4)CC3)cc2)c1=O", "note": "[POSACONAZOLE]", "EC50": "≤ 10"}]}, {"test_system": "not listed separately", "assay": "Drug concentration in C57BL/6 mouse brain at 40 mg/kg, ip measured after 1 hrs by HPLC-ESI-MS/MS analysis", "type": "ADME, organism-based", "conditions": "read-out: Drug uptake", "units": {"concentration at 1 h": "ng/g"}, "values": [{"compound": "Fc1ccc([C@@H](Cn2ccnc2)OCc2cc(Cl)cc(Cl)c2)cc1", "concentration at 1 h": 232}]}]}
